# Results: ChEMBL document CHEMBL1128580, “Synthesis and antibacterial activity of some novel 1-substituted 1,4-dihydro-4-oxo-7-pyridinyl-3-quinolinecarboxylic acids. Potent antistaphylococcal agents” (1995)
# System: Escherichia coli
# Assay: Minimum Inhibitory concentration measured against Escherichia coli ATCC 1-25922
# Assay type: functional
# How it was run: (§1)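 Broth microdilution on cultures kept as frozen stock, grown in Mueller Hinton II medium for 18–24 h at 37 °C. Suspension adjusted to absorbance 0.1 at 650 nm and diluted 1:10 in medium to give the inoculum. Final density 10⁵ cells/mL; plates incubated 24 h at 37 °C.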
row,SMILES,MIC
1,Cc1cc(-c2c(F)c(F)c3c(=O)c(C(=O)O)cn(C4CC4)c3c2F)cc(C)n1,0.13 µg/mL
2,Cc1ccc(-c2cc3c(cc2F)c(=O)c(C(=O)O)cn3C2CC2)c(C)n1,0.5 µg/mL
3,Cc1cc(-c2cc3c(cc2F)c(=O)c(C(=O)O)cn3C2CC2)c(C)c(C)n1,0.125 µg/mL
4,Cc1ccc(-c2cc3c(cc2F)c(=O)c(C(=O)O)cn3C2CC2)cn1,0.03 µg/mL
5,Cc1cncc(-c2cc3c(cc2F)c(=O)c(C(=O)O)cn3C2CC2)c1,0.06 µg/mL
6,CCn1cc(C(=O)O)c(=O)c2cc(F)c(N3CCNCC3)cc21 [NORFLOXACIN],0.125 µg/mL
7,CCn1cc(C(=O)O)c(=O)c2ccc(-c3ccncc3)cc21 [ROSOXACIN],0.125 µg/mL

# Continued, values first:
row,MIC,SMILES
1,0.06 µg/mL,CCn1cc(C(=O)O)c(=O)c2cc(F)c(-c3cc(C)nc(C)c3)cc21
2,0.06 µg/mL,Cc1cc(-c2cc3c(cc2F)c(=O)c(C(=O)O)cn3C2CC2)cc(CO)n1
3,0.125 µg/mL,Cc1cc(-c2cc3c(cc2F)c(=O)c(C(=O)O)cn3-c2ccc(F)cc2)cc(C)n1
4,0.06 µg/mL,CCNCc1cc(-c2cc3c(cc2F)c(=O)c(C(=O)O)cn3C2CC2)cc(C)n1
5,0.25 µg/mL,CCn1cc(C(=O)O)c(=O)c2ccc(-c3cc(C)nc(C)c3)cc21 [DIMETHYLROSOXACIN]
6,0.06 µg/mL,Cc1cc(-c2c(F)cc3c(=O)c(C(=O)O)cn(C4CC4)c3c2F)cc(C)n1 [WIN-57294]

# System: Pseudomonas aeruginosa
# Assay: Minimum Inhibitory concentration measured against Pseudomonas aeruginosa ATCC 27853
# Assay type: functional
# How it was run: as §1
row,SMILES,MIC
1,Cc1cc(-c2c(F)c(F)c3c(=O)c(C(=O)O)cn(C4CC4)c3c2F)cc(C)n1,8 µg/mL
2,Cc1ccc(-c2cc3c(cc2F)c(=O)c(C(=O)O)cn3C2CC2)c(C)n1,> 16 µg/mL
3,Cc1cc(-c2cc3c(cc2F)c(=O)c(C(=O)O)cn3C2CC2)c(C)c(C)n1,8 µg/mL
4,Cc1ccc(-c2cc3c(cc2F)c(=O)c(C(=O)O)cn3C2CC2)cn1,2 µg/mL
5,Cc1cncc(-c2cc3c(cc2F)c(=O)c(C(=O)O)cn3C2CC2)c1,2 µg/mL
6,CCn1cc(C(=O)O)c(=O)c2cc(F)c(N3CCNCC3)cc21 [NORFLOXACIN],2 µg/mL
7,CCn1cc(C(=O)O)c(=O)c2ccc(-c3ccncc3)cc21 [ROSOXACIN],16 µg/mL

# More lines, now with the values ahead:
row,MIC,SMILES
1,4 µg/mL,CCn1cc(C(=O)O)c(=O)c2cc(F)c(-c3cc(C)nc(C)c3)cc21
2,4 µg/mL,Cc1cc(-c2cc3c(cc2F)c(=O)c(C(=O)O)cn3C2CC2)cc(CO)n1
3,4 µg/mL,Cc1cc(-c2cc3c(cc2F)c(=O)c(C(=O)O)cn3-c2ccc(F)cc2)cc(C)n1
4,8 µg/mL,CCNCc1cc(-c2cc3c(cc2F)c(=O)c(C(=O)O)cn3C2CC2)cc(C)n1
5,2 µg/mL,CCn1cc(C(=O)O)c(=O)c2ccc(-c3cc(C)nc(C)c3)cc21 [DIMETHYLROSOXACIN]
6,4 µg/mL,Cc1cc(-c2c(F)cc3c(=O)c(C(=O)O)cn(C4CC4)c3c2F)cc(C)n1 [WIN-57294]

# System: Staphylococcus aureus
# Assay: Minimum Inhibitory concentration measured against Staphylococcus aureus ATCC 29213
# Assay type: functional
# How it was run: as §1
row,SMILES,MIC
1,Cc1cc(-c2c(F)c(F)c3c(=O)c(C(=O)O)cn(C4CC4)c3c2F)cc(C)n1,0.008 µg/mL
2,Cc1ccc(-c2cc3c(cc2F)c(=O)c(C(=O)O)cn3C2CC2)c(C)n1,1 µg/mL
3,Cc1cc(-c2cc3c(cc2F)c(=O)c(C(=O)O)cn3C2CC2)c(C)c(C)n1,0.06 µg/mL
4,Cc1ccc(-c2cc3c(cc2F)c(=O)c(C(=O)O)cn3C2CC2)cn1,0.03 µg/mL
5,Cc1cncc(-c2cc3c(cc2F)c(=O)c(C(=O)O)cn3C2CC2)c1,0.016 µg/mL
6,O=C(O)c1cn(C2CC2)c2cc(N3CCNCC3)c(F)cc2c1=O [CIPROFLOXACIN],0.25 µg/mL
7,CCn1cc(C(=O)O)c(=O)c2cc(F)c(N3CCNCC3)cc21 [NORFLOXACIN],2 µg/mL
8,CCn1cc(C(=O)O)c(=O)c2ccc(-c3ccncc3)cc21 [ROSOXACIN],0.5 µg/mL

# More lines, now with the values ahead:
row,MIC,SMILES
1,0.03 µg/mL,CCn1cc(C(=O)O)c(=O)c2cc(F)c(-c3cc(C)nc(C)c3)cc21
2,0.03 µg/mL,Cc1cc(-c2cc3c(cc2F)c(=O)c(C(=O)O)cn3C2CC2)cc(CO)n1
3,0.125 µg/mL,Cc1cc(-c2cc3c(cc2F)c(=O)c(C(=O)O)cn3-c2ccc(F)cc2)cc(C)n1
4,0.5 µg/mL,CCNCc1cc(-c2cc3c(cc2F)c(=O)c(C(=O)O)cn3C2CC2)cc(C)n1
5,0.25 µg/mL,CCn1cc(C(=O)O)c(=O)c2ccc(-c3cc(C)nc(C)c3)cc21 [DIMETHYLROSOXACIN]
6,0.008 µg/mL,Cc1cc(-c2c(F)cc3c(=O)c(C(=O)O)cn(C4CC4)c3c2F)cc(C)n1 [WIN-57294]

# System: Streptococcus pyogenes
# Assay: Minimum Inhibitory concentration measured against Streptococcus pyogenes ATCC 6301
# Assay type: functional
# How it was run: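 ATCC 6301 was grown in brain heart infusion broth with 10% heat-inactivated horse serum for 18–24 h at 37 °C. Suspension brought to absorbance 0.1 at 650 nm, then diluted 1:10 in the same medium. Broth microdilution at a final 10⁵ cells/mL, incubated 24 h at 37 °C.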
row,SMILES,MIC
1,Cc1cc(-c2c(F)c(F)c3c(=O)c(C(=O)O)cn(C4CC4)c3c2F)cc(C)n1,0.03 µg/mL
2,Cc1ccc(-c2cc3c(cc2F)c(=O)c(C(=O)O)cn3C2CC2)c(C)n1,8 µg/mL
3,Cc1cc(-c2cc3c(cc2F)c(=O)c(C(=O)O)cn3C2CC2)c(C)c(C)n1,0.25 µg/mL
4,Cc1ccc(-c2cc3c(cc2F)c(=O)c(C(=O)O)cn3C2CC2)cn1,0.25 µg/mL
5,Cc1cncc(-c2cc3c(cc2F)c(=O)c(C(=O)O)cn3C2CC2)c1,0.06 µg/mL
6,O=C(O)c1cn(C2CC2)c2cc(N3CCNCC3)c(F)cc2c1=O [CIPROFLOXACIN],0.25 µg/mL
7,CCn1cc(C(=O)O)c(=O)c2cc(F)c(N3CCNCC3)cc21 [NORFLOXACIN],4 µg/mL
8,CCn1cc(C(=O)O)c(=O)c2ccc(-c3ccncc3)cc21 [ROSOXACIN],16 µg/mL

# Second part, the compound after the results:
row,MIC,SMILES
1,0.25 µg/mL,CCn1cc(C(=O)O)c(=O)c2cc(F)c(-c3cc(C)nc(C)c3)cc21
2,0.06 µg/mL,Cc1cc(-c2cc3c(cc2F)c(=O)c(C(=O)O)cn3C2CC2)cc(CO)n1
3,1 µg/mL,Cc1cc(-c2cc3c(cc2F)c(=O)c(C(=O)O)cn3-c2ccc(F)cc2)cc(C)n1
4,0.5 µg/mL,CCNCc1cc(-c2cc3c(cc2F)c(=O)c(C(=O)O)cn3C2CC2)cc(C)n1
5,32 µg/mL,CCn1cc(C(=O)O)c(=O)c2ccc(-c3cc(C)nc(C)c3)cc21 [DIMETHYLROSOXACIN]
6,0.016 µg/mL,Cc1cc(-c2c(F)cc3c(=O)c(C(=O)O)cn(C4CC4)c3c2F)cc(C)n1 [WIN-57294]

# System: Bacteroides fragilis
# Assay: Minimum Inhibitory concentration measured against Bacteroides fragilis ATCC 25285
# Assay type: functional
# How it was run: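 Anaerobic broth microdilution. Grown in brain heart infusion broth with 5 µg/mL hemin and 0.5 µg/mL vitamin K for 48 h at 37 °C under 5% CO₂, 10% H₂, 85% N₂. Adjusted to absorbance 0.1 at 650 nm and diluted 1:10. Final 10⁵ cells/mL; plates incubated anaerobically for 48 h at 37 °C.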
row,SMILES,MIC
1,Cc1cc(-c2c(F)c(F)c3c(=O)c(C(=O)O)cn(C4CC4)c3c2F)cc(C)n1,0.5 µg/mL
2,Cc1ccc(-c2cc3c(cc2F)c(=O)c(C(=O)O)cn3C2CC2)c(C)n1,4 µg/mL
3,Cc1cc(-c2cc3c(cc2F)c(=O)c(C(=O)O)cn3C2CC2)c(C)c(C)n1,4 µg/mL
4,Cc1ccc(-c2cc3c(cc2F)c(=O)c(C(=O)O)cn3C2CC2)cn1,0.25 µg/mL
5,Cc1cncc(-c2cc3c(cc2F)c(=O)c(C(=O)O)cn3C2CC2)c1,0.25 µg/mL
6,O=C(O)c1cn(C2CC2)c2cc(N3CCNCC3)c(F)cc2c1=O [CIPROFLOXACIN],2 µg/mL
7,CCn1cc(C(=O)O)c(=O)c2cc(F)c(N3CCNCC3)cc21 [NORFLOXACIN],8 µg/mL
8,CCn1cc(C(=O)O)c(=O)c2ccc(-c3ccncc3)cc21 [ROSOXACIN],8 µg/mL

# Next, values leading:
row,MIC,SMILES
1,2 µg/mL,CCn1cc(C(=O)O)c(=O)c2cc(F)c(-c3cc(C)nc(C)c3)cc21
2,1 µg/mL,Cc1cc(-c2cc3c(cc2F)c(=O)c(C(=O)O)cn3C2CC2)cc(CO)n1
3,1 µg/mL,Cc1cc(-c2cc3c(cc2F)c(=O)c(C(=O)O)cn3-c2ccc(F)cc2)cc(C)n1
4,8 µg/mL,CCNCc1cc(-c2cc3c(cc2F)c(=O)c(C(=O)O)cn3C2CC2)cc(C)n1
5,16 µg/mL,CCn1cc(C(=O)O)c(=O)c2ccc(-c3cc(C)nc(C)c3)cc21 [DIMETHYLROSOXACIN]
6,0.125 µg/mL,Cc1cc(-c2c(F)cc3c(=O)c(C(=O)O)cn(C4CC4)c3c2F)cc(C)n1 [WIN-57294]

# System: Enterococcus faecalis
# Assay: Minimum Inhibitory concentration measured against Streptococcus faecalis ATCC 29212
# Assay type: functional
# How it was run: as §1
row,SMILES,MIC
1,Cc1cc(-c2c(F)c(F)c3c(=O)c(C(=O)O)cn(C4CC4)c3c2F)cc(C)n1,0.06 µg/mL
2,Cc1ccc(-c2cc3c(cc2F)c(=O)c(C(=O)O)cn3C2CC2)c(C)n1,4 µg/mL
3,Cc1cc(-c2cc3c(cc2F)c(=O)c(C(=O)O)cn3C2CC2)c(C)c(C)n1,0.5 µg/mL
4,Cc1ccc(-c2cc3c(cc2F)c(=O)c(C(=O)O)cn3C2CC2)cn1,0.25 µg/mL
5,Cc1cncc(-c2cc3c(cc2F)c(=O)c(C(=O)O)cn3C2CC2)c1,0.125 µg/mL
6,O=C(O)c1cn(C2CC2)c2cc(N3CCNCC3)c(F)cc2c1=O [CIPROFLOXACIN],0.5 µg/mL
7,CCn1cc(C(=O)O)c(=O)c2cc(F)c(N3CCNCC3)cc21 [NORFLOXACIN],4 µg/mL
8,CCn1cc(C(=O)O)c(=O)c2ccc(-c3ccncc3)cc21 [ROSOXACIN],16 µg/mL

# The next lines start with the values.
row,MIC,SMILES
1,0.25 µg/mL,CCn1cc(C(=O)O)c(=O)c2cc(F)c(-c3cc(C)nc(C)c3)cc21
2,0.125 µg/mL,Cc1cc(-c2cc3c(cc2F)c(=O)c(C(=O)O)cn3C2CC2)cc(CO)n1
3,1 µg/mL,Cc1cc(-c2cc3c(cc2F)c(=O)c(C(=O)O)cn3-c2ccc(F)cc2)cc(C)n1
4,2 µg/mL,CCNCc1cc(-c2cc3c(cc2F)c(=O)c(C(=O)O)cn3C2CC2)cc(C)n1
5,1 µg/mL,CCn1cc(C(=O)O)c(=O)c2ccc(-c3cc(C)nc(C)c3)cc21 [DIMETHYLROSOXACIN]
6,0.06 µg/mL,Cc1cc(-c2c(F)cc3c(=O)c(C(=O)O)cn(C4CC4)c3c2F)cc(C)n1 [WIN-57294]
